These results are taken from PubChem BioAssay AID652011 (Sanford-Burnham Center for Chemical Genomics, 2013).

Several values for one entry are separate records, joined by “and”; a condition that tells them apart may be missing. Equal values may be shown once. Activity calls are given as the source filed them.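 The calls were made as follows: active = IC50 of 10 µM or lower on HIF-2a in both cell lines, but not on HIF-1a; inactive = the rest, including compounds also potent on HIF-1a.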

Holding throughout (assay): HIF reporter inhibition across pancreatic and renal lines – cell-based, luminescence, MIAPaCa-2, 786-0, panel, SAR follow-up (AID 652011)
One experiment relates to HIF1a. The note with it: MIAPaCa-2/PANC HIF reporter, luciferase luminescence, desferoxamine, overnight. The method, boiled down: (§1)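 Detection: luminescence, One-Glo; Reagent: desferoxamine; Incubation: overnight seeding and compound exposure, 37 °C, 5% CO2, 10-min detection.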
The test system of the next experiment is HIF2a PANC. The note with it: MIAPaCa-2/PANC HIF reporter, luciferase luminescence, desferoxamine, overnight. The method, boiled down: as §1
Experiment [1] deals with Endothelial PAS domain-containing protein 1 (Homo sapiens) (UniProt Q99814). The conditions noted are these: MIAPaCa-2/PANC HIF reporter, luciferase luminescence, desferoxamine, overnight; HIF2a PANC cells; mean of runs. The method, boiled down:
as §1

[2] abbreviates: run 1, individual run IC50, panel line.
Where [3] appears, read: run 2, individual run IC50, panel line.

Chain of Endothelial PAS domain-containing protein 1 (Homo sapiens) (Q99814 whole entry, looked up, the tested form may be a part): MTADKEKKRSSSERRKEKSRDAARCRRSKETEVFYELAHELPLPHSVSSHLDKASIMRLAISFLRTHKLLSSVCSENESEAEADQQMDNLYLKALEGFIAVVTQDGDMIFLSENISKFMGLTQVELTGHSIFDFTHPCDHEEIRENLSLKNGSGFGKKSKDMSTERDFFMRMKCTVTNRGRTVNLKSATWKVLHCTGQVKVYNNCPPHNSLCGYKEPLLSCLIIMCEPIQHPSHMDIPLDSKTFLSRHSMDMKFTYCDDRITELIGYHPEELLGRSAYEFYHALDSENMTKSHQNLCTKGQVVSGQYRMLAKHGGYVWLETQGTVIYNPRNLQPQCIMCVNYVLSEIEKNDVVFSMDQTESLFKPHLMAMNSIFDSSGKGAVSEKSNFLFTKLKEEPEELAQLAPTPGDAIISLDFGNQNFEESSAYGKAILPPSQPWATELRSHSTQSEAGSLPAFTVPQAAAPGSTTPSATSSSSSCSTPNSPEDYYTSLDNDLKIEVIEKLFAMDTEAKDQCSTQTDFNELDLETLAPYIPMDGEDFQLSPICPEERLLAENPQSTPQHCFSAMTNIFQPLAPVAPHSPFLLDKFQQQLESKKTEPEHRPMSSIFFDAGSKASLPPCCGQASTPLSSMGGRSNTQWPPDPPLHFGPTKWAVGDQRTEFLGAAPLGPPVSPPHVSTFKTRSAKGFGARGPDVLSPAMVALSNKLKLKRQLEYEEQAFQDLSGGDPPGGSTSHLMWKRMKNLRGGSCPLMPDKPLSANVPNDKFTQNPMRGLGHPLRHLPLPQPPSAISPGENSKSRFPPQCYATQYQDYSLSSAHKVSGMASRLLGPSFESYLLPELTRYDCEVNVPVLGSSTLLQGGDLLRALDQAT

The term IC50 denotes the concentration that gives 50% inhibition. Turning to `CCc1ccc(-c2noc(CCC(=O)NC3CC3)n2)cc1`, the 50% inhibitory concentration (IC50) with HIF1a (setting [2]) is above 99 µM; with HIF1a (setting [3]), above 99 µM; with HIF2a PANC (setting [2]), above 99 µM; with HIF2a PANC (setting [3]), above 99 µM; in experiment [1], > 99 µM (inactive).
Take `CCc1ccc(-c2noc(CCC(=O)NC(C)(C)C)n2)cc1`: the half-maximal inhibitory concentration (IC50) is above 99 µM in the experiment with HIF1a (setting [2]); above 99 µM in the experiment with HIF1a (setting [3]); above 99 µM in the experiment on HIF2a PANC (setting [2]); above 99 µM in the experiment with HIF2a PANC (setting [3]); > 99 µM (inactive) in experiment [1].
For `CC(C)(C)c1ccc(-c2noc(CCC(=O)NCC3CCCO3)n2)cc1` (configuration not stated), the IC50 in the experiment on HIF1a (setting [2]) is above 99 µM; in the experiment on HIF1a (setting [3]) it was above 99 µM; in the experiment with HIF2a PANC (setting [2]) it was below 0.19 µM; with HIF2a PANC (setting [3]), below 0.19 µM; in experiment [1], below 0.19 µM.
On to `CC(C)(C)c1ccc(-c2noc(CCC(=O)NCc3ccco3)n2)cc1`, for which the values for the IC50 with HIF1a (setting [2]), with HIF1a (setting [3]) and in the experiment on HIF2a PANC (setting [2]) were above 99 µM, above 99 µM and below 0.19 µM, respectively.
For the compound `CCNC(=O)CCc1nc(-c2ccccc2C)no1`, the IC50 was above 99 µM in the experiment with HIF1a (setting [2]); above 99 µM in the experiment on HIF1a (setting [3]); above 99 µM in the experiment with HIF2a PANC (setting [2]); above 99 µM in the experiment with HIF2a PANC (setting [3]); > 99 µM (inactive) in experiment [1].
For the compound `CCC(C)NC(=O)CCc1nc(-c2ccc(C(C)(C)C)cc2)no1` (configuration not stated), the IC50 in the experiment on HIF1a (setting [2]) is above 99 µM; in the experiment on HIF1a (setting [3]), above 99 µM; with HIF2a PANC (setting [2]), above 99 µM; in the experiment on HIF2a PANC (setting [3]), above 99 µM; in experiment [1], > 99 µM (inactive).
As to `CCCCc1ccc(-c2noc(CCC(=O)NC(C)(C)C)n2)cc1`, the IC50 was above 99 µM in the experiment with HIF1a (setting [2]); above 99 µM in the experiment on HIF1a (setting [3]); below 0.19 µM in the experiment on HIF2a PANC (setting [2]); below 0.19 µM with HIF2a PANC (setting [3]); below 0.19 µM in experiment [1].
Regarding `CCCCc1ccc(-c2noc(CCC(=O)NC(C)CC)n2)cc1` (configuration not stated), the IC50 in the experiment on HIF1a (setting [2]) was above 99 µM; in the experiment with HIF1a (setting [3]) it was above 99 µM; in the experiment with HIF2a PANC (setting [2]), below 0.19 µM; in the experiment on HIF2a PANC (setting [3]) it was below 0.19 µM; in experiment [1] it was below 0.19 µM.
With `CCOc1ccc(-c2noc(CCC(=O)NC)n2)cc1`, the IC50 is above 99 µM in the experiment on HIF1a (setting [2]); above 99 µM with HIF1a (setting [3]); 1.72 µM with HIF2a PANC (setting [2]); 0.673 µM in the experiment on HIF2a PANC (setting [3]); 1.2 µM in experiment [1].
Consider `CC(C)(C)NC(=O)CCc1nc(-c2ccc(C(C)(C)C)cc2)no1`, for which the IC50 with HIF1a (setting [2]) is above 99 µM; in the experiment on HIF1a (setting [3]) it was above 99 µM; in the experiment with HIF2a PANC (setting [2]) it was below 0.19 µM; in the experiment on HIF2a PANC (setting [3]), 0.573 µM; in experiment [1], 0.573 µM.
Take `CC(C)(C)c1ccc(-c2noc(CCC(=O)Nc3ccccc3)n2)cc1`: the IC50 is above 99 µM with HIF1a (setting [2]); above 99 µM in the experiment on HIF1a (setting [3]); below 0.19 µM in the experiment with HIF2a PANC (setting [2]); below 0.19 µM with HIF2a PANC (setting [3]); below 0.19 µM in experiment [1].
On to `CC(C)(C)NC(=O)CCc1nc(-c2ccccc2)no1`, for which the IC50 in the experiment on HIF1a (setting [2]) is above 99 µM; in the experiment on HIF1a (setting [3]), above 99 µM; with HIF2a PANC (setting [2]) it was above 99 µM; with HIF2a PANC (setting [3]) it was above 99 µM; in experiment [1] it was > 99 µM (inactive).
On to `CCNC(=O)CCc1nc(-c2ccc(C(C)(C)C)cc2)no1`, for which the IC50 in the experiment on HIF1a (setting [2]) is above 99 µM; in the experiment on HIF1a (setting [3]), above 99 µM; with HIF2a PANC (setting [2]) it was > 99 µM and < 10 µM; in the experiment with HIF2a PANC (setting [3]), below 0.19 µM.
For `CC(C)NC(=O)CCc1nc(-c2ccc(C(C)(C)C)cc2)no1`, the IC50 is above 99 µM in the experiment on HIF1a (setting [2]); above 99 µM with HIF1a (setting [3]); below 10 µM in the experiment on HIF2a PANC (setting [2]); below 0.19 µM in the experiment on HIF2a PANC (setting [3]); below 0.19 µM in experiment [1].
Regarding `CC(C)(C)c1ccc(-c2noc(CCC(=O)NC3CCC3)n2)cc1`, the IC50 in the experiment with HIF1a (setting [2]) is above 99 µM; with HIF1a (setting [3]), above 99 µM; in the experiment on HIF2a PANC (setting [2]), below 10 µM; with HIF2a PANC (setting [3]), below 0.19 µM; in experiment [1], below 0.19 µM.
For the compound `CNC(=O)CCc1nc(-c2ccc(C)cc2)no1`, the IC50 with HIF1a (setting [2]) was above 99 µM; in the experiment on HIF1a (setting [3]), above 99 µM; in the experiment with HIF2a PANC (setting [2]) it was 48 µM; in the experiment on HIF2a PANC (setting [3]), above 99 µM. Moreover, the IC50 entry in experiment [1] is “inactive”.
With `CCCCc1ccc(-c2noc(CCC(=O)NC)n2)cc1`, the IC50 was above 99 µM in the experiment with HIF1a (setting [2]); above 99 µM with HIF1a (setting [3]); above 99 µM in the experiment with HIF2a PANC (setting [2]); above 99 µM in the experiment with HIF2a PANC (setting [3]); > 99 µM (inactive) in experiment [1].
With `CCc1ccc(-c2noc(CCC(=O)NC)n2)cc1`, the IC50 in the experiment with HIF1a (setting [2]) is above 99 µM; in the experiment on HIF1a (setting [3]) it was above 99 µM; in the experiment on HIF2a PANC (setting [2]), above 99 µM; in the experiment with HIF2a PANC (setting [3]), above 99 µM; in experiment [1] it was > 99 µM (inactive).
For the compound `CC(C)CNC(=O)CCc1nc(-c2ccc(C(C)(C)C)cc2)no1`, the IC50 with HIF1a (setting [2]) was above 99 µM; with HIF1a (setting [3]), above 99 µM; with HIF2a PANC (setting [2]), below 0.19 µM; with HIF2a PANC (setting [3]), below 0.19 µM; in experiment [1] it was below 0.19 µM.
With `CCNC(=O)CCc1nc(-c2cccc(F)c2)no1`, the IC50 with HIF1a (setting [2]) was above 99 µM; with HIF1a (setting [3]) it was above 99 µM; in the experiment with HIF2a PANC (setting [2]) it was above 99 µM; in the experiment on HIF2a PANC (setting [3]), above 99 µM; in experiment [1], > 99 µM (inactive).
